ChEMBL document CHEMBL5357072, “Structural Modification of Noscapine via Photoredox/Nickel Dual Catalysis for the Discovery of S-Phase Arresting Agents” (ACS Med Chem Lett, 2024)

Experiments:
MOLM-13 [1] = assay: Induction of apoptosis in human MOLM-13 cells assessed as viable cells at 10 uM incubated for 48 hrs by Annexin V-FITC/PI staining based flow cytometric analysis (reference value: 92.24%); type: functional; settings: read-out: Activity
MOLM-13 [2] = assay: Cell cycle arrest in human MOLM-13 cells assessed as accumulation of G2/M phase cells at 10 uM incubated for 24 hrs by RNase A/PI staining based flow cytometry analysis (reference value: 11.74%); type: functional
[3] = Antiproliferative activity against Renal 1983 cells (unknown origin) assessed as inhibition of cell proliferation; type: functional, cell-based; settings: Renal 1983 cell
JeKo-1 [4] = assay: Antiproliferative activity against human JeKo-1 cells assessed as inhibition of cell growth incubated for 48 hrs by CCK8 assay; type: functional, cell-based; settings: JeKo-1, 48 h
In short: (§1)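 CCK-8 growth-inhibition assay in the malignant haematological lines MOLM-13, NB4 and Jeko-1 and in normal PBMC. Cells were treated across a range of doses and IC50 taken as the half-maximal growth-inhibitory concentration. Data are mean ± SD of triplicate samples, and experiments were repeated at least three times.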

MOLM-13 [5] = assay: Induction of apoptosis in human MOLM-13 cells assessed as necrotic cells at 10 uM incubated for 48 hrs by Annexin V-FITC/PI staining based flow cytometric analysis (reference value: 0.48%); type: functional
MOLM-13 [6] = assay: Cell cycle arrest in human MOLM-13 cells assessed as accumulation of G0/G1 phase cells at 10 uM incubated for 24 hrs by RNase A/PI staining based flow cytometry analysis (reference value: 38.14%); type: functional
NB-4 [7] = assay: Antiproliferative activity against human NB4 cells assessed as inhibition of cell growth incubated for 48 hrs by CCK8 assay; type: functional, cell-based; settings: NB-4, 48 h; in short: as §1
MCF7 = assay: Antiproliferative activity against human MCF7 cells assessed as inhibition of cell proliferation; type: functional, cell-based
MOLM-13 [8] = assay: Induction of apoptosis in human MOLM-13 cells assessed as early apoptotic cells at 10 uM incubated for 48 hrs by Annexin V-FITC/PI staining based flow cytometric analysis (reference value: 4.10%); type: functional
A549 = assay: Antiproliferative activity against human A549 cells assessed as cell growth inhibition at 10 uM incubated for 48 hrs by CCK8 assay relative to control; type: functional; settings: read-out: GI
In short: (§2)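 Single-concentration screen of six cancer cell lines. Cells were exposed to 10 μM compound and growth was measured by CCK-8 assay. Results are reported as inhibition rate at 10 μM.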

U-251 = assay: Antiproliferative activity against human U-251 cells assessed as cell growth inhibition at 10 uM incubated for 48 hrs by CCK8 assay relative to control; type: functional; settings: read-out: GI; in short: as §2
MOLM-13 [9] = assay: Induction of apoptosis in human MOLM-13 cells assessed as late apoptotic cells at 10 uM incubated for 48 hrs by Annexin V-FITC/PI staining based flow cytometric analysis (reference value: 3.17%); type: functional
MOLM-13 [10] = assay: Cell cycle arrest in human MOLM-13 cells assessed as accumulation of S phase cells at 10 uM incubated for 24 hrs by RNase A/PI staining based flow cytometry analysis (reference value: 50.12%); type: functional
JeKo-1 [11] = assay: Antiproliferative activity against human JeKo-1 cells assessed as cell growth inhibition at 10 uM incubated for 48 hrs by CCK8 assay relative to control; type: functional; settings: read-out: GI; in short: as §2
HeLa [12] = assay: Antiproliferative activity against human HeLa cells assessed as cell growth inhibition at 10 uM incubated for 48 hrs by CCK8 assay relative to control; type: functional; settings: read-out: GI; in short: as §2
MOLM-13 [13] = assay: Antiproliferative activity against human MOLM-13 cells assessed as inhibition of cell growth incubated for 48 hrs by CCK8 assay; type: functional, cell-based; settings: MOLM-13, 48 h; in short: as §1
MOLM-13 [14] = assay: Antiproliferative activity against human MOLM-13 cells assessed as cell growth inhibition at 10 uM incubated for 48 hrs by CCK8 assay relative to control; type: functional; settings: read-out: GI; in short: as §2
HeLa [15] = assay: Antiproliferative activity against human HeLa cells assessed as inhibition of cell proliferation; type: functional, cell-based
NB-4 [16] = assay: Antiproliferative activity against human NB4 cells assessed as cell growth inhibition at 10 uM incubated for 48 hrs by CCK8 assay relative to control; type: functional; settings: read-out: GI; in short: as §2

Q: What does the source list for COc1ccc2c(c1OC)C(=O)O[C@@H]2[C@H]1c2c(cc3c(c2OC)OCO3)CCN1C [NOSCAPINE]?
A: viability at 10 µM (MOLM-13 [1]): 83%; Activity (MOLM-13 [2]): 13.8%; IC50 [3]: 39 µM; IC50 (JeKo-1 [4]): > 20 µM; Activity (MOLM-13 [5]): 1.71%; Activity (MOLM-13 [6]): 25.66%; IC50 (NB-4 [7]): > 20 µM; IC50 (MCF7): 42 µM; Activity (MOLM-13 [8]): 6.9%; inhibition of growth at 10 µM (A549): < 5%; inhibition of growth at 10 µM (U-251): < 5%; Activity (MOLM-13 [9]): 8.44%; Activity (MOLM-13 [10]): 60.54%; inhibition of growth at 10 µM (JeKo-1 [11]): < 5%; inhibition of growth at 10 µM (HeLa [12]): < 5%; IC50 (MOLM-13 [13]): > 20 µM; inhibition of growth at 10 µM (MOLM-13 [14]): 19%; IC50 (HeLa [15]): 25 µM; inhibition of growth at 10 µM (NB-4 [16]): 26.7%
